Published values from different studies.
Each line is one published result; the experiments were not run side by side.
Cell line: HepG2
Effect on: cell growth or viability

| Compound | technique | concentration | time | quantity | value |
| --- | --- | --- | --- | --- | --- |
| COc1ccc(CCN2CCC(Nc3nc4ccccc4n3Cc3ccc(F)cc3)CC2)cc1 | resazurin | 10 µM | 24 h | viability | 68% |
| COc1ccc2c(c1)c1c(n2CO)CN2CCc3cc(OCc4ccccc4)c(OC)cc3C2C1 (stereo not drawn) | – | 20 µM | 24 h | viability | 88.9% |
| CNc1cccc2cc(C(=O)NCCc3cccc(C(=O)O)c3)c(=O)[nH]c12 | CCK-8 | 10 µM | 48 h | cell death | 5.9% |
| CC(=O)OC1c2c(ccc3ccc(=O)oc23)OC(C)(C)C1OC(=O)C(C)(O)C(C)O (stereo not drawn) | WST-1 | – | – | IC50 | 24.4 µM |
| N=C(N/N=C/c1ccccc1)N/N=C/c1ccccc1F | resazurin | – | 24 h | IC50 | 60 µM |
| COc1ccc(-c2nc3ncccn3c2NC(C)(C)CC(C)(C)C)cc1O | MTT | 25 µM | 48 h | viability | 77.7% |
| CC1(C)CC[C@]2(C)CC[C@]3(C)[C@H]4CC=C5[C@@H](CC[C@H](O)C5(C)C)[C@]4(C)CC[C@@]3(C)[C@@H]2C1 | WST-1 | – | – | IC50 | 50.9 µM |
| COc1cc2[nH]c(C)c(-c3ccc(Oc4ccc(F)cc4)cc3)c(=O)c2cc1Cl | resazurin | – | – | IC50 | > 10 µM |
| CNc1cccc2cc(C(=O)NCc3ccc(C(=O)O)cc3)c(=O)[nH]c12 | CCK-8 | 50 µM | 48 h | cell death | 18% |
| COc1ccc2c(c1)c1c(n2CO)CN2CCc3cc(OC)c(OCC(F)(F)F)cc3C2C1 (stereo not drawn) | – | 5 µM | 24 h | viability | 102% |
| N=C(N)c1ccc(OCCCCCOc2ccc(C(=N)N)cc2)cc1 | MTS | – | 24 h | CC50 | > 20 µM |
| COc1cc2c(cc1OCc1ccccc1F)C1Cc3c(n(CO)c4ccccc34)CN1CC2 (stereo not drawn) | – | 5 µM | 24 h | viability | 119% |
| CC(=O)O[C@@H]1c2c(ccc3ccc(=O)oc23)OC(C)(C)[C@@H]1OC(=O)C1(C)OC1C (stereo partly drawn) | WST-1 | – | – | IC50 | 20.7 µM |
| COC1=CC(c2ccco2)=NC1=Cc1ccc(CCCCCCCCCC(C)O)[nH]1 (stereo not drawn) | – | – | – | IC50 | > 100 µM |
| COc1cc2[nH]c(C)c(-c3ccc(Oc4ccc(C(F)(F)F)cn4)cc3)c(=O)c2cc1Cl | resazurin | – | – | IC50 | > 10 µM |
| OC(c1cc(C(F)(F)F)nc2c(C(F)(F)F)cccc12)C1CCCCN1 (stereo not drawn) | – | – | – | IC50 | 11 µM |
| COc1cc2[nH]c(C)c(-c3ccc(Oc4ccc(F)c(OC(F)(F)F)c4)cc3)c(=O)c2cc1Cl | resazurin | – | – | IC50 | > 10 µM |
| CC1=C(C)C(c2ccc[nH]2)=NC1=Cc1ccc(CCCCCCCCCC(C)O)[nH]1 (stereo not drawn) | – | – | – | IC50 | 9.38 µM |
| COc1cc2[nH]c(C)c(-c3ccc(Oc4cccc(OC(F)(F)F)c4)cc3)c(=O)c2cc1Cl | resazurin | – | – | IC50 | > 10 µM |
| COc1ccc2c(c1)c1c(n2CO)CN2CCc3cc(OC)c(OCc4ccc(F)cc4)cc3C2C1 (stereo not drawn) | – | 5 µM | 24 h | viability | 104% |
| CC(C)(C)CC(C)(C)Nc1c(-c2ccccc2)nc2ncccn12 | MTT | 25 µM | 48 h | viability | 67.4% |
| COC1=CC(c2ccc[nH]2)=NC1=Cc1ccc(CCCCCCCCCCCCO)[nH]1 | – | – | – | IC50 | 6.18 µM |
| CC(C)(C)CC(C)(C)Nc1c(-c2cccnc2)nc2ncccn12 | MTT | 25 µM | 48 h | viability | 92.5% |
| CCCCCCn1c(-c2cccc(Cl)c2)n[nH]c1=S | resazurin | 50 µM | 24 h | viability | 92% |
